Measurements as given in article PMC5730364 (Investigative Ophthalmology & Visual Science, 2017).
Square brackets hold non-standard residues; d marks the D form. Peptide text beside a SMILES is read from it. Orn = NCCC[C@H](N)C(=O)O

How the values were obtained:
S. aureus 49525_Xen36 = experiment: Time-kill bactericidal activity, bioluminescence; format: cell-based, Staphylococcus aureus; conditions: 30 minutes' incubation, Fig. 4
Summary of the method: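 Bioluminescent S. aureus Xen36 was grown from a single colony in LB overnight at 37°C with agitation. It was diluted 1:10 into fresh LB for 2 h at 37°C to mid-log phase and adjusted by OD600 to 1 × 10⁷ CFU/mL. Then 100 μL per well was exposed to a concentration series of test peptide for 30 min. Viable-cell luminescence was read by IVIS Lumina imaging (open filter, binning 4, f-stop 1, 30 s count). Results are mean ± SE of triplicates from two independent experiments.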

P. aeruginosa 19660_Xen5 = experiment: Time-kill bactericidal activity, bioluminescence; format: cell-based, Pseudomonas aeruginosa; conditions: Fig. 2
Summary of the method: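 Luciferase-tagged strain grown from a single colony in LB at 37°C overnight with agitation, diluted 1:10 into fresh LB and grown 2 h at 37°C to mid-log. Adjusted by OD600 to 1 × 10⁷ CFU/mL and exposed to test compound at several concentrations for 0, 30, 60 and 120 min. Viable cells quantified noninvasively by bioluminescence imaging. Mean ± SE of triplicates from two independent experiments.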

[1] = system: corneal epithelial scrape wounds; experiment: In vivo corneal epithelial wound healing; parameters: species or system C57BL/6 mice
Summary of the method: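 C57BL/6 mice (9–13 weeks) were anaesthetised with ketamine 100 mg/kg plus xylazine 10 mg/kg ip. A 2-mm diameter corneal epithelial scrape wound was made in the right eye with an Algerbrush. Then 5 μL of test peptide (2, 64 or 640 μg/mL) or PBS vehicle was applied topically immediately, 5 min later, and at 6, 12 and 18 h. Wounds were stained with 1.5 μL 1% sodium fluorescein every 6 h until closure (24 h), imaged, and their areas measured.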

| Structure (SMILES) | bactericidal activity against S. aureus (S. aureus 49525_Xen36) | bactericidal activity during the short incubation time period (P. aeruginosa 19660_Xen5; 2 hours) | bactericidal activity following 60 minutes of exposure (P. aeruginosa 19660_Xen5; 60 minutes) | wound closure vs vehicle ([1]; at 24 hours following topical ocular administration, 2, 64 or 640 μg/mL) | effect on corneal epithelial wound healing ([1]; mice, topical 5 μL RP444 2, 64 or 640 μg/mL at 0 h, 5 minutes, 6, 12, 18 hours post wound, two independent experiments, n = 7-10 mice/group) |
| --- | --- | --- | --- | --- | --- |
| CN[C@H](CC(C)C)C(=O)N[C@H]1C(=O)N[C@@H](CC(N)=O)C(=O)N[C@H]2C(=O)N[C@H]3C(=O)N[C@H](C(=O)N[C@H](C(=O)O)c4cc(O)cc(O)c4-c4cc3ccc4O)[C@H](O)c3ccc(c(Cl)c3)Oc3cc2cc(c3O[C@@H]2O[C@H](CO)[C@@H](O)[C@H](O)[C@H]2O[C@H]2C[C@](C)(N)[C@H](O)[C@H](C)O2)Oc2ccc(cc2Cl)[C@H]1O [vancomycin] | neither tobramycin nor vancomycin exhibited any bactericidal effect | no evidence of bactericidal activity |  |  |  |
| NC[C@H]1O[C@H](O[C@H]2[C@H](O)[C@@H](O[C@H]3O[C@H](CO)[C@@H](O)[C@H](N)[C@H]3O)[C@H](N)C[C@@H]2N)[C@H](N)C[C@@H]1O [tobramycin] | neither tobramycin nor vancomycin exhibited any bactericidal effect |  | bactericidal effects at 60 minutes |  |  |
| C[C@H](NC(=O)[C@H](Cc1ccccc1)NC(=O)[C@H](C)NC(=O)[C@H](Cc1ccccc1)NC(=O)[C@H](CCCN)NC(=O)[C@H](C)NC(=O)[C@H](Cc1ccccc1)NC(=O)[C@H](CCCN)NC(=O)[C@H](CCCN)NC(=O)[C@H](C)NC(=O)[C@H](Cc1ccccc1)NC(=O)[C@H](CCCN)NC(=O)[C@H](CCCN)NC(=O)[C@H](Cc1ccccc1)NC(=O)[C@H](CCCN)NC(=O)[C@H](CCCN)NC(=O)[C@H](C)NC(=O)[C@H](Cc1ccccc1)NC(=O)[C@H](CCCN)NC(=O)[C@H](CCCN)NC(=O)[C@H](C)NC(=O)[C@@H](N)Cc1ccccc1)C(=O)N[C@@H](Cc1ccccc1)C(=O)O [RP444] (H-FA[Orn][Orn]FA[Orn][Orn]F[Orn][Orn]FA[Orn][Orn]FA[Orn]FAFAF-OH) |  |  |  | No statistically significant difference in closure | did not affect corneal epithelial wound healing |
